Structures can show the parent of a compound that is named as a salt.
How the values were obtained:
REV-ERBα = biological target: T1, REV-ERBα (Homo sapiens, UniProt P20393); assay: REV-ERBα NCOR FRET assay; assay type: biochemical; details: purified REV-ERBα protein, in vitro
T1 sequence (P20393 1-614): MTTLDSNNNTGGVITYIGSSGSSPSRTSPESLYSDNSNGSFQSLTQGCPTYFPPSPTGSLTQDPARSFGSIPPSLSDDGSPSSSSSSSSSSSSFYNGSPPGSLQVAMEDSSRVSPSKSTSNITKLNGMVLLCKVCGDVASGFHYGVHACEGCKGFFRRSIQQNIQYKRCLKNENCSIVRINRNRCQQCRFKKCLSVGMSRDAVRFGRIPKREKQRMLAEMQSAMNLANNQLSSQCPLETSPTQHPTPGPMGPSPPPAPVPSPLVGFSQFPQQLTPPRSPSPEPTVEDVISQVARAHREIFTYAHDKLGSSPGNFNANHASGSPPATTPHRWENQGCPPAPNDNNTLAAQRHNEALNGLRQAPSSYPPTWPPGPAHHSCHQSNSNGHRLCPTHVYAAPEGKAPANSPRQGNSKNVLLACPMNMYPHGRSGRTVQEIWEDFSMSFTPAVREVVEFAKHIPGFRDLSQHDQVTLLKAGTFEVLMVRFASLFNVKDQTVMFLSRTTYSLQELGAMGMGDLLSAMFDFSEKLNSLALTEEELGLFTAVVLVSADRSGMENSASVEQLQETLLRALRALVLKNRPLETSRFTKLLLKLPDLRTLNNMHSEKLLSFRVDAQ

[1] = test system: BMAL1 expression (Bmal-promoter luciferase) in U2OS cells; assay: BMAL reporter gene assay in synchronized U2OS cells; assay type: cell-based, human; details: for BMAL1 Phase Delay: delay of peak of second cycle, 20 μM treated cells relative to DMSO treated cells; for inhibition at 20 µM: Homo sapiens, U2OS, 40 h, read-out: BMAL1 Supp.
IL-6 = assay: LPS-stimulated IL-6 expression in THP-1 cells; assay type: cell-based, human; details: six hours; for IL-6 transcript expression: 10 μM compound, LPS 10 μg/mL; for IL-6 secretion / expression: 1 μM compound, LPS 10 mcg/mL
Method in brief: (§1)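 THP-1 cells kept at 3×105 to 8×10^5 cells/mL in RPMI1640 with 10% FBS. Cells were stimulated with LPS 10 μg/mL alongside DMSO or test compound at 10 μM, or at 1 μM in triplicate. After 6 h, cells were lysed and RNA was analysed by RT-qPCR with TATA box binding protein as housekeeping gene. Groups were compared by one-way ANOVA with Dunnett's post-hoc test.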

ABCA1 = ABCA1 expression in THP-1 cells; assay type: cell-based, human; details: six hours; for ABCA1 transcript expression: 10 μM compound, LPS 10 μg/mL; for ABCA1 levels: 1 μM compound, LPS 10 mcg/mL
Method in brief: as §1

LXRα = biological target: T2, LXRα (Homo sapiens, UniProt Q13133); assay: LXRα radio ligand displacement binding; details: for LXRα Fold Sel.: selectivity for REV-ERBα over LXRα
T2 sequence (Q13133 1-447): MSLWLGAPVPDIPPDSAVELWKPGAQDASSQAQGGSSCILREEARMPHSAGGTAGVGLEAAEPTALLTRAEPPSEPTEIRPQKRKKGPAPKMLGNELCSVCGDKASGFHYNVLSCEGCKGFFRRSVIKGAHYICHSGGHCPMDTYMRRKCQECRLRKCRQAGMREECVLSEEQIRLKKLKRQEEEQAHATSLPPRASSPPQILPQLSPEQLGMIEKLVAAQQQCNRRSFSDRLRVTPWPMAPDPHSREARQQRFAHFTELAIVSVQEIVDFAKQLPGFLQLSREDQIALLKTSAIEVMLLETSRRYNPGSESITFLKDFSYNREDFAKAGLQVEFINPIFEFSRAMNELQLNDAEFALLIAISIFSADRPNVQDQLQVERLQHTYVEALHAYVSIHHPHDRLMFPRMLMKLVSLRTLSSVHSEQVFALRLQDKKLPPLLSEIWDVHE

[2] = IV and oral DMPK cassette dose experiment; assay type: in vivo, C57Bl/6 mice; details: for half-life / AUC(0-t) / Vd / clearance / Cmax / Tmax / bioavailability: male, C57Bl/6, mouse, plasma, 1 mg/kg; for bioavailability: F

LXRα Fold Sel. (LXRα) | AUC(0-t) ([2]; iv) | Vd ([2]; iv) | clearance ([2]; iv) | half-life ([2]; iv) | AUC(0-t) ([2]; po) | Cmax ([2]; po) | Tmax ([2]; po) | bioavailability ([2]; po, 1 mg/Kg cassette, mice) | SMILES | recruitment of NCOR peptide fragment to REV-ERBα (in words) (REV-ERBα) | BMAL1 Phase Delay [1] | IL-6 secretion / expression (IL-6) | ABCA1 levels (ABCA1) | further results
– | – | – | – | – | – | – | – | – | CC(C)(C)OC(=O)CN(Cc1ccc(Cl)cc1)Cc1ccc([N+](=O)[O-])s1 [Compound 1, reference compound] | induced recruitment of co-factor NCOR peptide fragment | 0 h | – | – | IL-6 transcript expression (IL-6): significantly repressed IL-6; ABCA1 transcript expression (ABCA1): increased ABCA1 transcript expression
1,259 fold | 2540 ng·h/mL | 0.3 L/kg | 6.67 mL/min/kg | 99 min | 594 ng·h/mL | 180 ng/mL | 120 min | – | Cc1cc(Cl)ccc1CN(Cc1ccc(Cl)cc1)Cc1ccc([N+](=O)[O-])s1 [Compound 4, N-(4-chloro-2-methylbenzyl)-N-(4-chlorobenzyl)-1-(5-nitrothiophen-2-yl)methanamine hydrochloride salt] | – | 0 h | significant reduction of IL-6 secretion | no measurable effect on ABCA1 levels | effect on BMAL oscillation curve ([1]; synchronized U2OS cells): suppression and shift of the BMAL oscillation curve in a dose-dependent manner; F ([2]; Oral, 1 mg/Kg cassette, mice): 23.4%; half-life [2]: 120 min
<1 fold | – | – | – | – | – | – | – | – | N#Cc1ccc(CN(Cc2cccnc2)Cc2ccccc2F)s1 [Compound 26, 5-(((2-Fluorobenzyl)(pyridin-3-ylmethyl)amino)methyl)thiophene-2-carbonitrile] | – | 0 h | – | – | –
– | – | – | – | – | – | – | – | – | C=CC1=C(C)c2cc3[n-]c(cc4[n-]c(cc5nc(cc1n2)C(C)=C5C=C)c(C)c4CCC(=O)O)c(CCC(=O)O)c3C.[Fe+2] [heme, reference compound] | – | – | – | – | BMAL-luciferase suppression ([1]; in-house U2OS reporter assay, single endpoint comparison): > 50%
– | – | – | – | – | – | – | – | – | CCCCCNC(=O)N1CCC(CN(Cc2ccc(Cl)cc2)Cc2ccc([N+](=O)[O-])s2)C1 (stereo not drawn) [Compound 2, reference compound] | neither compounds 2 or 3 increased recruitment of the NCOR peptide fragment | – | – | – | IC50 (LXRα): 6.3 µM; inhibition at 20 µM [1]: 20%; IL-6 transcript expression (IL-6): significantly repressed IL-6; ABCA1 transcript expression (ABCA1): increased ABCA1 transcript expression
– | 365 ng·h/mL | 1.6 L/kg | 45 mL/min/kg | 33 min | 7.93 ng·h/mL | 7.41 ng/mL | 30 min | 2.2% | CCOC(=O)N1CCC(CN(Cc2ccc(Cl)cc2)Cc2ccc([N+](=O)[O-])s2)C1 (stereo not drawn) [Compound 3, reference compound] | neither compounds 2 or 3 increased recruitment of the NCOR peptide fragment | – | – | – | inhibition at 20 µM [1]: 14%
– | – | – | – | – | – | – | – | – | O=[N+]([O-])c1ccc(CN(Cc2ccc(Cl)cc2)Cc2ccccc2F)s1 [Compound 6, N-(4-Chlorobenzyl)-N-(2-fluorobenzyl)-1-(5-nitrothiophen-2-yl)methanamine hydrochloride salt] | – | 0 h | – | – | –
– | – | – | – | – | – | – | – | – | N#Cc1ccc(CN(Cc2cccnc2)Cc2cc(F)ccc2F)s1 [Compound 25, 5-(((2,5-Difluorobenzyl)(pyridin-3-ylmethyl)amino)methyl)thiophene-2-carbonitrile] | – | 0 h | – | – | –
100 fold | 361 ng·h/mL | 1.8 L/kg | 46.7 mL/min/kg | 76.2 min | 10.2 ng·h/mL | 9.14 ng/mL | 15 min | 3.5% | N#Cc1ccc(CN(Cc2ccc(Cl)cc2)Cc2cccnc2)s1 [Compound 16, 5-(((4-Chloro-benzyl)(pyridin-3-ylmethyl)amino)methyl)thiophene-2-carbonitrile hydrochloride salt] | – | 0 h | significant reduction of IL-6 secretion | no measurable effect on ABCA1 levels | –
– | – | – | – | – | – | – | – | – | Clc1ccc(CN(Cc2cccnc2)Cc2ncc[nH]2)cc1 [Compound 21, N-((1H-Imidazol-2-yl)methyl)-N-(4-chlorobenzyl)-1-(pyridin-3-yl)methanamine] | complete loss of activity | – | – | – | –
> 250 fold | 354 ng·h/mL | 1.5 L/kg | 46.7 mL/min/kg | 44.4 min | 8.39 ng·h/mL | 8.98 ng/mL | 15 min | 2.4% | O=[N+]([O-])c1ccc(CN(Cc2ccc(F)cc2)Cc2cccnc2)s1 [Compound 10, N-(4-Fluorobenzyl)-1-(5-nitrothiophen-2-yl)-N-(pyridin-3-ylmethyl)methanamine hydrochloride salt] | – | 0 h | significant reduction of IL-6 secretion | no measurable effect on ABCA1 levels | –
– | 375 ng·h/mL | 1.4 L/kg | 43.3 mL/min/kg | 44.4 min | 9.39 ng·h/mL | 9.94 ng/mL | 15 min | 3% | N#Cc1ccc(CN(Cc2cccnc2)Cc2ccc(F)c(F)c2)s1 [Compound 23, 5-(((3,4-Difluorobenzyl)(pyridin-3-ylmethyl)amino)methyl)thiophene-2-carbonitrile] | – | – | significant reduction of IL-6 secretion | no measurable effect on ABCA1 levels | –
<1 fold | – | – | – | – | – | – | – | – | Clc1ccc(CN(Cc2cccnc2)Cc2nccs2)cc1 [Compound 20, N-(4-Chlorobenzyl)-1-(pyridin-3-yl)-N-(thiazol-2-ylmethyl)methanamine] | complete loss of activity | – | – | – | –

From publication PMC4347663 (Journal of medicinal chemistry, 2013)
